What was measured:
Plasmodium falciparum [1] = assay: In vitro antimalarial activity against chloroquine-sensitive Plasmodium falciparum D6 (CDC/Sierra Leone I); assay type: functional, organism-based
Outline: (§1)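 Compound DMSO solution diluted 400-fold in RPMI 1640 containing 25 mM Hepes, 32 mM NaHCO3 and 10% human plasma, then 2-fold serial dilutions over 11 concentrations. Parasites exposed 48 h at 37 °C under 5% O2/5% CO2/90% N2, then [3H]hypoxanthine added for a further 18 h. DNA harvested onto glass filters and counted by scintillation. IC50 from logistic dose-response fit.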

Plasmodium falciparum [2] = assay: In vitro antimalarial activity against chloroquine-resistant Plasmodium falciparum CDC/Indochina III W2; assay type: functional, organism-based; outline: as §1
[3] = Ratio of IC50 of W2 strain to D6 strain.; assay type: functional
Outline: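 Resistance index is IC50 against chloroquine-resistant P. falciparum W2 (CDC/Indochina III) divided by IC50 against chloroquine-sensitive D6 (CDC/Sierra Leone I). Compounds dissolved in DMSO, diluted 400-fold into RPMI 1640 with 25 mM Hepes, 32 mM NaHCO3 and 10% human plasma, then 2-fold serially over 11 concentrations. Parasites were exposed for 48 h at 37 °C (5% O2, 5% CO2, 90% N2), then given [3H]hypoxanthine for 18 h. IC50 came from logistic fits.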

Plasmodium falciparum [4] = assay: In vitro antimalarial activity against chloroquine-resistant Plasmodium falciparum CDC/Indochina III W2; Not active; assay type: functional, organism-based; outline: as §1
Plasmodium falciparum [5] = assay: In vitro antimalarial activity against chloroquine-sensitive Plasmodium falciparum CDC/Sierra Leone I D6; Not active; assay type: functional, organism-based; outline: as §1
Plasmodium falciparum [6] = assay: In vitro antimalarial activity against chloroquine-sensitive Plasmodium falciparum D6 (CDC/Sierra Leone I); Not active; assay type: functional, organism-based; outline: as §1
[7] = Compound was evaluated for the pKa value in water at 20 degrees Centigrade; assay type: physicochemical

Structure (SMILES)	IC50 (Plasmodium falciparum [1]) [nM]	IC50 (Plasmodium falciparum [2]) [nM]	Resistance index [3]	IC50 (Plasmodium falciparum [4])	IC50 (Plasmodium falciparum [5])	IC50 (Plasmodium falciparum [6])	pKa [7]
COc1ccc(OC)c(C(=O)/C=C/c2cccc(Cl)c2Cl)c1	1100	920	0.8				
COc1ccc(C(=O)CCc2ccc(Cl)cc2Cl)c(OC)c1	> 15000	> 15000		Not Active	Not Active		
COc1ccc(/C=C/C(=O)c2ccc(F)cc2F)c(OC)c1	19100	11100	0.6				
COc1ccc(C(=O)/C=C\c2ccc(Cl)cc2Cl)c(OC)c1OC	430	360	0.8				
COc1ccc(C(=O)/C=C/c2ccc(F)c(F)c2)c(OC)c1	2100	2090	1				
COc1ccc(C(=O)/C=C/c2ccc(Cl)cc2Cl)c(OC)c1	770	900	1.2				
COc1ccc(C(=O)/C=C/c2cccc(Cl)c2Cl)c(OC)c1	1290	1380	1.1				
COc1ccc(C(=O)/C(C)=C/c2ccc(Cl)cc2Cl)c(OC)c1	6260	2460	0.4				
COc1ccc(OC)c(C(=O)/C=C\c2ccc(Cl)cc2Cl)c1	920	750	0.8				
COc1ccc(C(=O)/C=C/c2cc3ccccc3nc2Cl)c(OC)c1	1290	1000	0.8				
COc1ccc(C(=O)/C=C/c2ccc(C(F)(F)F)cc2)c(OC)c1	680	750	1.1				
COc1ccc(C(=O)/C=C/c2ccc(F)cc2F)c(OC)c1	1950	1900	1				
O=C(/C=C/c1cc2ccccc2nc1Cl)c1ccc(F)cc1F	980	1000	1				
O=C(/C=C\c1ccnc2ccccc12)c1ccc(Cl)c(Cl)c1	1690	800	0.5				
COc1ccc(C(=O)/C=C/c2cccc(Cl)c2Cl)cc1OC	1960	1140	0.6				
COc1ccc(/C=C(\C)C(=O)c2ccc(Cl)cc2Cl)c(OC)c1	> 14000	> 14000		Not Active		Not Active	
COc1ccc(C(=O)CCc2ccc(F)c(F)c2)c(OC)c1	> 16000	> 16000		Not Active		Not Active	
c1ccc2cnccc2c1 [ISOQUINOLINE]							5.4
COc1ccc(C(=O)/C=C/c2cc3ccccc3nc2Cl)cc1OC	720	510	0.7				
O=C(/C=C\c1ccnc2ccccc12)c1cc(Cl)ccc1Cl	190	230	1.2				
COc1cccc(OC)c1C(=O)/C=C\c1ccc(Cl)cc1	1240	770	0.6				
O=C(/C=C/c1ccc(Cl)cc1Cl)c1ccc(-n2ccnc2)cc1	900	1180	1.3				
O=C(/C=C/c1cc2ccccc2nc1Cl)c1cccnc1	2530	710	0.3				
COc1ccc(/C=C/C(=O)c2ccc(Cl)cc2Cl)c(OC)c1	3400	3800	1.1				

Source: ChEMBL document CHEMBL1128219, “In vitro antimalarial activity of chalcones and their derivatives” (J Med Chem, 1995)
